Calls of active or inactive are those of the source. The rule behind the calls is not given here.
Experiments:
[1] = Selectivity ratio of IC50 for human full length ABHD6 expressed in Escherichia coli cells to IC50 for rat recombinant His/GST-tagged FAAH expressed in Escherichia coli cells by fluorescence based assay
[2] = molecular target: T1, Fatty-acid amide hydrolase 1 (Rattus norvegicus) (UniProt P97612); test: Inhibition of rat recombinant His/GST-tagged FAAH expressed in Escherichia coli cells at 1 uM using AAMCA as substrate incubated for 15 mins followed by substrate addition and measured after every 20 mins for 4 hrs by fluorescence based assay relative to control
T1 sequence (whole entry): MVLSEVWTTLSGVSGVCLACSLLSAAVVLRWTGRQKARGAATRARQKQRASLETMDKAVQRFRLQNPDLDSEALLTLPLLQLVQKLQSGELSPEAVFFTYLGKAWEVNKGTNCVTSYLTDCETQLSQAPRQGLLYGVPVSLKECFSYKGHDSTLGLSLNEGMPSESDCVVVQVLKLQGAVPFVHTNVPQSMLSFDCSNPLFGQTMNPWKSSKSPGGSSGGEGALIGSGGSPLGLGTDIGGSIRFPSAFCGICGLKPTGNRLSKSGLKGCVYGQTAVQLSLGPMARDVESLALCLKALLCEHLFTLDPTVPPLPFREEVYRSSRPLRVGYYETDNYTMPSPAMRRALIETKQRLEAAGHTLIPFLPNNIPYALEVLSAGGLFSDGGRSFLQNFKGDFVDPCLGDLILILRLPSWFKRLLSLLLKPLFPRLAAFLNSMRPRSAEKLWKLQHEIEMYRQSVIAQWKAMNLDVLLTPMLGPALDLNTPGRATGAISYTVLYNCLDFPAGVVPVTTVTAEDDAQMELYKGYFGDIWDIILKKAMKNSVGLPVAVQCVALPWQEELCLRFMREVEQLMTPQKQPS
Summary of the method: (§1)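 Fluorescent FAAH assay with arachidonoyl 7-amino-4-methylcoumarin amide as substrate; compound tested at a single concentration of 1 µM; percent inhibition reported.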

[3] = molecular target: T2, Fatty-acid amide hydrolase 1 (Homo sapiens) (UniProt O00519); test: Inhibition of human recombinant MBP-tagged FAAH expressed in Escherichia coli cells at 1 uM using AAMCA as substrate incubated for 15 mins followed by substrate addition and measured after every 20 mins for 4 hrs by fluorescence based assay relative to control; summary of the method: as §1
T2 sequence (whole entry): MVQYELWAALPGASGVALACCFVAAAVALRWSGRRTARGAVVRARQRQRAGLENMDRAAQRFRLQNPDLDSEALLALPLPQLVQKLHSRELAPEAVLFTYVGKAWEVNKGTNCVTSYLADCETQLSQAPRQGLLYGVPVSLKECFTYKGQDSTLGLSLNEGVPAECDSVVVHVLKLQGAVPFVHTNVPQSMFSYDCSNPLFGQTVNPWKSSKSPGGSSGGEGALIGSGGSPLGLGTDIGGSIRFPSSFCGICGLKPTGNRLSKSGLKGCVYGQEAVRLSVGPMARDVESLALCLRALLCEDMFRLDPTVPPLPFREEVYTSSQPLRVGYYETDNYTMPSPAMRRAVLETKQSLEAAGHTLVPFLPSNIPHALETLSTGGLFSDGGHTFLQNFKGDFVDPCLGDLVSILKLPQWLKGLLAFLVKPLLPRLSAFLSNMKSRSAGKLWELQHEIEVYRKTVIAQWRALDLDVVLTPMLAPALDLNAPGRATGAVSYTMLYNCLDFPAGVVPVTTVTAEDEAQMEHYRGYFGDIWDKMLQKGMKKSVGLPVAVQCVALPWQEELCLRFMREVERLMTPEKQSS

Monoglyceride lipase = molecular target: T3, Monoglyceride lipase (Homo sapiens, UniProt Q99685); test: Inhibition of human recombinant His-tagged MGL expressed in Escherichia coli BL21 DE3 cells using AHMMCE as substrate preincubated with enzyme for 15 mins followed by substrate addition and measured after every 15 mins for 3 hrs by fluorescence based assay
T3 sequence (Q99685 whole entry): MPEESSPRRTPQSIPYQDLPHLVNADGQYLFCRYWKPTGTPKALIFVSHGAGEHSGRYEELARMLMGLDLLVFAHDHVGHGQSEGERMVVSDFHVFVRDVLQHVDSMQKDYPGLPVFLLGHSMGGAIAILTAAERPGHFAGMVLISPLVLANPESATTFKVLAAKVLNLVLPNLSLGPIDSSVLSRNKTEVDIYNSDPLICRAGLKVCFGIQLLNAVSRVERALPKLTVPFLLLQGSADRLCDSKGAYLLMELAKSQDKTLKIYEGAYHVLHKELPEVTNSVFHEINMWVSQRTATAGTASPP
Summary of the method: (§2)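 Fluorescent enzyme assay in throughput format. Human recombinant FAAH or purified rat FAAH used arachidonoyl 7-amino-4-methylcoumarin amide as substrate; human recombinant MGL was run by a similar fluorometric procedure.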

[4] = molecular target: Cannabinoid receptor 2 (Homo sapiens) (UniProt P34972); test: Displacement of [3H]CP55940 from human CB2 receptor expressed in HEK293 cells by competition-equilibrium binding analysis; assay type: cell-based
Summary of the method: (§3)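 HEK293 cell membranes expressing mouse or human CB2; competition-equilibrium binding against [3H]CP-55,940.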

[5] = molecular target: Cannabinoid receptor 1 (Rattus norvegicus) (UniProt P20272); test: Displacement of [3H]CP55940 from CB1 receptor in rat brain by competition-equilibrium binding analysis
Target sequence in this assay (P20272 whole entry, looked up): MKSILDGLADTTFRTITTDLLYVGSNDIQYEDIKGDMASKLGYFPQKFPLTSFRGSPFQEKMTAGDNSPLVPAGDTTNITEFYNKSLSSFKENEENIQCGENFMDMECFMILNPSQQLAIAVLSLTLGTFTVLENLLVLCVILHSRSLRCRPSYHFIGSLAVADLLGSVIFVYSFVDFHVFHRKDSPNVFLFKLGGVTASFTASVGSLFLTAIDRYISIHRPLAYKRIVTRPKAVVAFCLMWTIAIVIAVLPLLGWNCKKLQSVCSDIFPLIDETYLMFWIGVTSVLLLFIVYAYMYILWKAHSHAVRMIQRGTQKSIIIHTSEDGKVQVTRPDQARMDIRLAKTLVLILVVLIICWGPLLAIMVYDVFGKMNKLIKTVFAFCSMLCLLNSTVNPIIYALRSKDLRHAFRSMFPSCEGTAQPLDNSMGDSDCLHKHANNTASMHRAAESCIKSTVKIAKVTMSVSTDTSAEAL

[6] = molecular target: Cannabinoid receptor 2 (Mus musculus) (UniProt P47936); test: Displacement of [3H]CP55940 from mouse CB2 receptor expressed in HEK293 cells by competition-equilibrium binding analysis; assay type: cell-based; summary of the method: as §3
Homo sapiens [7] = species on record: Homo sapiens; test: Selectivity ratio of IC50 for human recombinant His-tagged MGL expressed in Escherichia coli BL21 DE3 cells to IC50 for human recombinant MBP-tagged FAAH expressed in Escherichia coli cells by fluorescence based assay
[8] = molecular target: Cannabinoid receptor 1 (Rattus norvegicus) (UniProt P20272); test: Displacement of [3H]CP55940 from CB1 receptor in rat brain by competition-equilibrium binding analysis; assay type: tissue-based
Summary of the method: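 Rat brain membranes as CB1 source; competition-equilibrium binding against [3H]CP-55,940.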
Target sequence in this assay (P20272 whole entry): as the sequence (P20272 whole entry, looked up) above

Homo sapiens [9] = species on record: Homo sapiens; test: Selectivity ratio of IC50 for human full length ABHD6 expressed in Escherichia coli cells to IC50 for human recombinant MBP-tagged FAAH expressed in Escherichia coli cells by fluorescence based assay
[10] = Selectivity ratio of IC50 for human recombinant His-tagged MGL expressed in Escherichia coli BL21 DE3 cells to IC50 for rat recombinant His/GST-tagged FAAH expressed in Escherichia coli cells by fluorescence based assay
[11] = Stability in mouse gastric fluid assessed as half life; assay type: ADME, tissue-based, Gastric juice
Summary of the method: (§4)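 Stability assessed as half-life in human, rat and mouse plasma and gastric fluid, and in human, rat and mouse liver microsomal preparations.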

[12] = Stability in rat gastric fluid assessed as half life; assay type: ADME, tissue-based, Gastric juice; summary of the method: as §4
[13] = Stability in human liver microsomes assessed as half life; assay type: ADME, Microsome; summary of the method: as §4
[14] = Stability in rat plasma assessed as half life; assay type: ADME, cell-free; summary of the method: as §4
[15] = Drug concentration in brain (unknown origin) at 2 mg/kg, iv measured after 15 mins; assay type: ADME, organism-based; conditions: read-out: Ct
Summary of the method: (§5)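 Cassette pharmacokinetics: compounds given together at 2 mg/kg iv; brain and plasma levels (µg/mL) measured at 15 min.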

[16] = Stability in human gastric fluid assessed as half life; assay type: ADME, tissue-based, Gastric juice; summary of the method: as §4
[17] = Stability in rat liver microsomes assessed as half life; assay type: ADME, Microsome; summary of the method: as §4
[18] = Stability in mouse plasma assessed as half life; assay type: ADME, cell-free; summary of the method: as §4
[19] = molecular target: T4, Fatty-acid amide hydrolase 1 (Homo sapiens, UniProt O00519); test: Inhibition of human recombinant MBP-tagged FAAH expressed in Escherichia coli cells using AAMCA as substrate incubated for 15 mins followed by substrate addition and measured after every 20 mins for 4 hrs by fluorescence based assay; summary of the method: as §2
T4 sequence (O00519 whole entry): T2 sequence (whole entry)

[20] = molecular target: T5, Fatty-acid amide hydrolase 1 (Rattus norvegicus, UniProt P97612); test: Inhibition of rat recombinant His/GST-tagged FAAH expressed in Escherichia coli cells using AAMCA as substrate incubated for 15 mins followed by substrate addition and measured after every 20 mins for 4 hrs by fluorescence based assay; summary of the method: as §2
T5 sequence (P97612 whole entry): T1 sequence (whole entry)

[21] = Drug concentration in plasma (unknown origin) at 2 mg/kg, iv measured after 15 mins; assay type: ADME, organism-based; summary of the method: as §5
[22] = Stability in human plasma assessed as half life; assay type: ADME, cell-free; summary of the method: as §4
[23] = Stability in mouse liver microsomes assessed as half life; assay type: ADME, Microsome; summary of the method: as §4

Cannabinoid receptor 2 (Mus musculus), sequence (P47936 whole entry): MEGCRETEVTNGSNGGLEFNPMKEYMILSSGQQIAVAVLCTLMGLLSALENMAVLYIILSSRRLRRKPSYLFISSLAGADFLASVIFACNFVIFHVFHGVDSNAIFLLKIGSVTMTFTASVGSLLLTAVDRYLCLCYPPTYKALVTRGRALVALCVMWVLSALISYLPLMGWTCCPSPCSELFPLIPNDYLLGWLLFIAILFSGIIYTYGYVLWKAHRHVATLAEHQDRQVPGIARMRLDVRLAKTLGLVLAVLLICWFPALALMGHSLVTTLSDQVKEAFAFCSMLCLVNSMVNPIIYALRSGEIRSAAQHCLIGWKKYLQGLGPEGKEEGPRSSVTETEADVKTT
Cannabinoid receptor 2 (Homo sapiens), sequence (P34972 whole entry): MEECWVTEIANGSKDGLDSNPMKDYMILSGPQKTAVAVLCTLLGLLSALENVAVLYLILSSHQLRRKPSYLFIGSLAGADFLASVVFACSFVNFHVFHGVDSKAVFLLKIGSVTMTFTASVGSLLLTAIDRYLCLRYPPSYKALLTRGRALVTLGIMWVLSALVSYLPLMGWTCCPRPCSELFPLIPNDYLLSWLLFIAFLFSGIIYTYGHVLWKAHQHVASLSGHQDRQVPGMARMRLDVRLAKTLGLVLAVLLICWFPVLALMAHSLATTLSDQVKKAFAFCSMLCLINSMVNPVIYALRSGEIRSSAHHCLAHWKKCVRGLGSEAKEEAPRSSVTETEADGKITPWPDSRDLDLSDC

Compound	Ratio IC50 [1]	inhibition [2]	inhibition [3]	IC50 (Monoglyceride lipase) [nM]	Activity [4]	Activity [5]	Activity [6]	Ratio IC50 (Homo sapiens [7])	Activity [8]	Ratio IC50 (Homo sapiens [9])	Ratio IC50 [10]	half-life [11] [min]	half-life [12] [min]	half-life [13] [min]	half-life [14] [min]	half-life [16] [min]	half-life [17] [min]	half-life [18] [min]	IC50 [19] [nM]	IC50 [20] [nM]	other results
O=C(Oc1cccc(N2CCS(=O)(=O)CC2)c1)N1CCC2(CC1)COC2	> 1000	inactive	inactive	> 1000	inactive	inactive	inactive	> 1000	inactive	> 1000	> 1000										
O=C(Oc1cccc(N2CCOCC2)c1)N1CCC(c2ccc(F)cc2)CC1	> 1000			> 1000	inactive	inactive	inactive	> 1000	inactive	> 1000	> 1000	> 60	> 60	15 to 25	> 60	> 60	15 to 25	> 60	16.3	2.93	concentration at 0.25 h [15]: 508 ng/mL; concentration at 0.25 h [21]: 506 ng/mL; half-life [22]: > 60 min; half-life [23]: 15 to 25 min
O=C(Oc1cccc(N2CCS(=O)(=O)CC2)c1)N1CCC(c2ccc(F)cc2)CC1	> 1000			> 1000	inactive	inactive	inactive	> 1000	inactive	> 1000	> 1000	> 60	> 60	15 to 25	> 60	> 60	15 to 25	> 60	10	2.3	concentration at 0.25 h [15]: 1230 ng/mL; concentration at 0.25 h [21]: 474 ng/mL; half-life [22]: > 60 min; half-life [23]: 15 to 25 min
C[C@@H]1CN(C(=O)Oc2cccc(N3CCS(=O)(=O)CC3)c2)[C@@H](C)CN1c1ccc(F)cc1		35%			inactive	inactive	inactive		inactive												
COc1ccc(N2CCN(C(=O)Oc3cccc(N4CCS(=O)(=O)CC4)c3)[C@@H](C(C)C)C2)cc1		inactive	inactive		inactive	inactive	inactive		inactive												
O=C(Oc1cccc(N2CCS(=O)(=O)CC2)c1)N1CCN(c2ccc(F)cc2)CC12CC2		54%			inactive	inactive	inactive		inactive												
O=C(Oc1cccc(N2CCS(=O)(=O)CC2)c1)N1C[C@@H]2C[C@H]1CN2c1ccc(F)cc1	> 1000		67%	> 1000	inactive	inactive	inactive	> 1000	inactive	> 1000	> 1000									341	
O=C(Oc1cccc(N2CCS(=O)(=O)CC2)c1)N1CCC(c2ccc(OCCF)cc2)CC1	> 1000			> 1000	inactive	inactive	inactive	> 1000	inactive	> 1000	> 1000	> 60	> 60	15 to 25	> 60	> 60	15 to 25	> 60	21.2	5.5	concentration at 0.25 h [15]: 909 ng/mL; concentration at 0.25 h [21]: 388 ng/mL; half-life [22]: > 60 min; half-life [23]: 15 to 25 min
C[C@H]1CN(c2ccccc2)CCN1C(=O)Oc1cccc(N2CCS(=O)(=O)CC2)c1		inactive	inactive		inactive	inactive	inactive		inactive												
O=C(Oc1cccc(N2CCS(=O)(=O)CC2)c1)N1CCN(Cc2cccc(Oc3ccccc3)c2)CC1	> 1000			> 1000	inactive	inactive	inactive	> 1000	inactive	> 1000	> 1000	> 60	> 60	15 to 25	> 60	> 60	15 to 25	> 60	2.3	2.2	half-life [22]: > 60 min; half-life [23]: 15 to 25 min
O=C(Oc1cccc(N2CCS(=O)(=O)CC2)c1)N1CCN(c2ccnnc2)CC1	> 1000	inactive	inactive	> 1000	inactive	inactive	inactive	> 1000	inactive	> 1000	> 1000										
